From ChEMBL document CHEMBL2434951, “Synthesis and antimicrobial activity of polyhalobenzonitrile quinazolin-4(3H)-one derivatives” (2013)
In brackets after ≈: the same amount, converted by molar mass. Activity calls are given as the source filed them. No cut-off for these calls is given here.

Columns and labels:
Assay type in all cases: functional
[1] = tested on: Staphylococcus aureus; assay: Antibacterial activity against Staphylococcus aureus ATCC 6538 assessed as growth inhibition after 24 hrs by liquid dilution method
How it was run: (§1)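 Liquid (tube) dilution. Compounds and positive controls in DMSO at 11 concentrations from 0.98 upward. Each tube held 1 mL compound solution plus bacterial or fungal inoculum and sterile water. Incubated 24 h, then checked for turbidity; MIC is the lowest concentration without growth. Chlorothalonil, norfloxacin and fluconazole as standards.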

[2] = tested on: Pseudomonas aeruginosa; assay: Antibacterial activity against Pseudomonas aeruginosa ATCC 15442 assessed as growth inhibition after 24 hrs by liquid dilution method; how it was run: as §1
[3] = tested on: Bacillus cereus; assay: Antibacterial activity against Bacillus cereus ATCC 14579 assessed as growth inhibition at 1000 ug/mL after 24 hrs by disk diffusion assay; conditions: for zone of inhibition at 1000 µg/mL: ATCC 14579, 24 h, read-out: DIZ
How it was run: (§2)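 Disk diffusion on nutrient agar, inoculum spread evenly. Disks of 6 mm Whatman No. 1 paper, dry-heat sterilized at 121 °C for 1 h, soaked in test compound at 1000 (micro)g/mL. Norfloxacin and chlorothalonil disks as positive controls, DMSO disks as negative control. Plates incubated 24 h at 37 °C. Inhibition zone diameter measured in mm.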

[4] = tested on: Pseudomonas aeruginosa; assay: Antibacterial activity against Pseudomonas aeruginosa ATCC 15442 assessed as growth inhibition at 1000 ug/mL after 24 hrs by disk diffusion assay; conditions: for zone of inhibition at 1000 µg/mL: ATCC 15442, 24 h, read-out: DIZ; how it was run: as §2
[5] = tested on: Bacillus cereus; assay: Antibacterial activity against Bacillus cereus ATCC 14579 assessed as growth inhibition after 24 hrs by liquid dilution method; how it was run: as §1
[6] = tested on: Candida albicans; assay: Antifungal activity against Candida albicans ATCC 10231 assessed as growth inhibition at 1000 ug/mL after 24 hrs by disk diffusion assay; conditions: for zone of inhibition at 1000 µg/mL: ATCC 10231, 24 h, read-out: DIZ; how it was run: as §2
[7] = tested on: Escherichia coli; assay: Antibacterial activity against Escherichia coli ATCC 8099 assessed as growth inhibition at 1000 ug/mL after 24 hrs by disk diffusion assay; conditions: for zone of inhibition at 1000 µg/mL: ATCC 8099, 24 h, read-out: DIZ; how it was run: as §2
[8] = tested on: Escherichia coli; assay: Antibacterial activity against Escherichia coli ATCC 8099 assessed as growth inhibition after 24 hrs by liquid dilution method; how it was run: as §1
[9] = tested on: Staphylococcus aureus; assay: Antibacterial activity against Staphylococcus aureus ATCC 6538 assessed as growth inhibition at 1000 ug/mL after 24 hrs by disk diffusion assay; conditions: for zone of inhibition at 1000 µg/mL: ATCC 6538, 24 h, read-out: DIZ; how it was run: as §2

SMILES | MIC ([1]; ATCC 6538, 24 h) | MIC ([2]; ATCC 15442, 24 h) | zone of inhibition at 1000 µg/mL [3] | zone of inhibition at 1000 µg/mL [4] | MIC ([5]; ATCC 14579, 24 h) | zone of inhibition at 1000 µg/mL [6] | zone of inhibition at 1000 µg/mL [7] | MIC ([8]; ATCC 8099, 24 h) | zone of inhibition at 1000 µg/mL [9] | diameter of the inhibition zone (DIZ) [6] | diameter of the inhibition zone (DIZ) [3] | diameter of the inhibition zone (DIZ) [4] | diameter of the inhibition zone (DIZ) [7] | diameter of the inhibition zone (DIZ) [9] | MIC [1] | MIC [2] | MIC [5] | MIC [8]
Cc1ccccc1Nc1ccc(N)c2nc[nH]c(=O)c12 | 250 µg/mL (≈ 939 µM) | 417 µg/mL (≈ 1560 µM) | 6 mm | 8.5 mm | 167 µg/mL (≈ 626 µM) | 10 mm | 9 mm | 250 µg/mL (≈ 939 µM) | 8 mm |  |  |  |  |  |  |  |  | 
N#Cc1c(Cl)c(Cl)c(Nc2ccccc2Nc2ccc([N+](=O)[O-])c3nc[nH]c(=O)c23)c(C#N)c1Cl | 250 µg/mL (≈ 475 µM) | 125 µg/mL (≈ 237 µM) | 11.2 mm | 6.7 mm | 41.7 µg/mL (≈ 79.2 µM) |  | 7 mm | 167 µg/mL (≈ 316 µM) | 7.3 mm | inactive |  |  |  |  |  |  |  | 
Cc1ccc(Nc2ccc(N)c3nc[nH]c(=O)c23)cc1C |  |  |  |  |  |  |  |  | 6.5 mm | inactive | inactive | inactive | inactive |  |  |  |  | 
Nc1ccc(Nc2ccccc2)c2c(=O)[nH]cnc12 | 208 µg/mL (≈ 824 µM) | 250 µg/mL (≈ 991 µM) | 9.5 mm | 7 mm | 125 µg/mL (≈ 495 µM) |  |  | 208 µg/mL (≈ 826 µM) |  | inactive |  |  | inactive | inactive |  |  |  | 
Nc1ccc(Nc2cccc(Cl)c2)c2c(=O)[nH]cnc12 |  |  | 6 mm | 6.5 mm |  |  | 6 mm |  | 6.5 mm | inactive |  |  |  |  | inactive | inactive | inactive | inactive
N#Cc1c(F)c(Cl)c(Nc2ccc(Nc3ccccc3)c3c(=O)[nH]cnc23)c(C#N)c1F |  | 500 µg/mL (≈ 1110 µM) | 6 mm | 9.5 mm | 500 µg/mL (≈ 1110 µM) | 6 mm |  |  | 8.9 mm |  |  |  | inactive |  | inactive |  |  | inactive
CN(C)c1ccc(N)c2nc[nH]c(=O)c12 |  |  |  |  |  |  | 8.5 mm |  |  | inactive | inactive | inactive |  | inactive |  |  |  | 
N#Cc1c(Cl)c(Cl)c(Nc2ccc(Nc3ccccc3)c3c(=O)[nH]cnc23)c(C#N)c1Cl | 125 µg/mL (≈ 259 µM) | 83.4 µg/mL (≈ 173 µM) | 11.7 mm | 11.3 mm | 0.5 µg/mL (≈ 1.04 µM) | 10.3 mm | 11 mm | 250 µg/mL (≈ 519 µM) | 10 mm |  |  |  |  |  |  |  |  | 
Nc1ccc(Nc2ccc(Cl)cc2)c2c(=O)[nH]cnc12 |  |  |  |  |  |  |  |  |  | inactive | inactive | inactive | inactive | inactive |  |  |  | 
CCN(CC)c1ccc(N)c2nc[nH]c(=O)c12 |  |  | 6 mm | 7.5 mm |  |  | 6 mm |  | 7.3 mm | inactive |  |  |  |  |  |  |  | 
Cc1ccc(N)c(Nc2ccc([N+](=O)[O-])c3nc[nH]c(=O)c23)c1 | 10.4 µg/mL (≈ 33.4 µM) | 20.8 µg/mL (≈ 66.8 µM) | 15 mm | 16.8 mm | 20.8 µg/mL (≈ 66.8 µM) | 13.5 mm | 14.7 mm | 20.8 µg/mL (≈ 66.8 µM) | 5.3 mm |  |  |  |  |  |  |  |  | 
Nc1ccc(Nc2ccc(F)cc2)c2c(=O)[nH]cnc12 |  |  | 6 mm | 6 mm |  |  |  |  |  | inactive |  |  | inactive | inactive |  |  |  | 
Cc1cccc(Nc2ccc(Nc3c(Cl)c(Cl)c(C#N)c(Cl)c3C#N)c3nc[nH]c(=O)c23)c1 | 5.2 µg/mL (≈ 10.5 µM) |  | 11 mm | 10 mm | 1 µg/mL (≈ 2.02 µM) | 10 mm | 10.3 mm | 104 µg/mL (≈ 210 µM) | 9.7 mm |  |  |  |  |  |  | inactive |  | 
Cc1ccc(Nc2c(Cl)c(Cl)c(C#N)c(Cl)c2C#N)c(Nc2ccc([N+](=O)[O-])c3nc[nH]c(=O)c23)c1 | 500 µg/mL (≈ 925 µM) | 417 µg/mL (≈ 771 µM) | 10.7 mm | 9.5 mm | 52.1 µg/mL (≈ 96.3 µM) | 7.5 mm | 9 mm | 417 µg/mL (≈ 771 µM) | 9.3 mm |  |  |  |  |  |  |  |  | 
N#Cc1c(Cl)c(Cl)c(Nc2ccc(Nc3ccc(Cl)cc3)c3c(=O)[nH]cnc23)c(C#N)c1Cl | 4.7 µg/mL (≈ 9.11 µM) | 417 µg/mL (≈ 807 µM) | 9 mm | 9.5 mm | 83.3 µg/mL (≈ 161 µM) | 9.5 mm | 9 mm | 333 µg/mL (≈ 646 µM) | 8.8 mm |  |  |  |  |  |  |  |  | 
Cc1ccc(Nc2ccc(N)c3nc[nH]c(=O)c23)cc1 |  |  |  |  |  |  |  |  |  | inactive | inactive | inactive | inactive | inactive |  |  |  | 
Cc1cc(C)cc(Nc2ccc(N)c3nc[nH]c(=O)c23)c1 |  |  | 6 mm | 6.3 mm |  |  |  |  |  | inactive |  |  | inactive | inactive |  |  |  | 
Cc1cccc(Nc2ccc(N)c3nc[nH]c(=O)c23)c1 |  |  |  |  |  |  | 6.5 mm |  |  | inactive | inactive | inactive |  | inactive |  |  |  | 
Nc1ccc(N2CCCCC2)c2c(=O)[nH]cnc12 |  |  |  |  |  |  | 7.8 mm |  |  | inactive | inactive | inactive |  | inactive |  |  |  | 
Nc1ccccc1Nc1ccc([N+](=O)[O-])c2nc[nH]c(=O)c12 |  |  |  |  |  |  | 7.8 mm |  |  | inactive | inactive | inactive |  | inactive |  |  |  | 
CCN(CC)c1ccc(Nc2c(Cl)c(Cl)c(C#N)c(Cl)c2C#N)c2nc[nH]c(=O)c12 |  |  | 6 mm | 7.5 mm |  |  | 6 mm |  | 7.7 mm | inactive |  |  |  |  |  |  |  | 
